# ChEMBL document CHEMBL1140345, “Conformational constraint in oxazolidinone antibacterials. Synthesis and structure-activity studies of (azabicyclo[3.1.0]hexylphenyl)oxazolidinones” (2005)
# System: Haemophilus influenzae
# Assay: Minimum inhibitory concentration against ampicillin-reisitant Haemophilus influenzae UC30063
# Assay type: functional
# Conditions: not given
# How it was run: (§1)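 Broth microdilution MIC following the NCCLS M7-A4 approved standard for dilution susceptibility testing of aerobically growing bacteria. The method is taken as accurate to within one dilution.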
row,SMILES,MIC [mg/L]
1,CC(=O)NC[C@H]1CN(c2cc(F)c(N3C[C@@H]4[C@@H](N)[C@@H]4C3)c(F)c2)C(=O)O1 (stereo in doubt),32

# Same assay, conditions: Haemophilus influenzae; read-out: MIC
row,SMILES,MIC [mg/L]
1,CNC(=O)[C@H]1[C@@H]2CN(c3c(F)cc(N4C[C@H](CNC(C)=O)OC4=O)cc3F)C[C@@H]21,16
2,CC(=O)NC[C@H]1CN(c2cc(F)c(N3C[C@@H]4[C@H](C3)[C@H]4C(=O)NO)c(F)c2)C(=O)O1,32
3,CC(=O)NC[C@H]1CN(c2cc(F)c(N3C[C@@H]4[C@H](C3)[C@H]4C(=O)N(C)C)c(F)c2)C(=O)O1,64
4,CC(=O)NC[C@H]1CN(c2cc(F)c(N3C[C@@H]4[C@H](C3)[C@H]4C(=O)NOCc3ccccc3)c(F)c2)C(=O)O1,> 64
5,CC(=O)NC[C@H]1CN(c2cc(F)c(N3C[C@@H]4[C@H](C3)[C@H]4NS(C)(=O)=O)c(F)c2)C(=O)O1,32
6,CC(=O)NC[C@H]1CN(c2cc(F)c(N3C[C@@H]4[C@H](C3)[C@H]4NC(=O)CO)c(F)c2)C(=O)O1,64
7,CC(=O)NC[C@H]1CN(c2cc(F)c(N3C[C@@H]4[C@H](C3)[C@H]4C(N)=O)c(F)c2)C(=O)O1,32
8,CC(=O)NC[C@H]1CN(c2cc(F)c(N3C[C@H]4C[C@H]4C3)c(F)c2)C(=O)O1,64
9,CC(=O)NC[C@H]1CN(c2cc(F)c(N3C[C@@H]4[C@H](C3)[C@H]4NC(=O)Nc3ccccc3)c(F)c2)C(=O)O1,> 64

# System: Staphylococcus aureus
# Assay: Minimum inhibitory concentration against methicillin-susceptible Staphylococcus aureus UC9213
# Assay type: functional
# Conditions: not given
# How it was run: (§2)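 MIC determined by standard broth microdilution following the NCCLS M7-A4 approved standard for dilution susceptibility testing of aerobically growing bacteria.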
row,SMILES,MIC [mg/L]
1,CNC(=O)[C@H]1[C@@H]2CN(c3c(F)cc(N4C[C@H](CNC(C)=O)OC4=O)cc3F)C[C@@H]21,2
2,CC(=O)NC[C@H]1CN(c2cc(F)c(N3C[C@@H]4[C@H](C3)[C@H]4C(=O)NO)c(F)c2)C(=O)O1,4
3,CC(=O)NC[C@H]1CN(c2cc(F)c(N3C[C@@H]4[C@H](C3)[C@H]4C(=O)N(C)C)c(F)c2)C(=O)O1,4
4,CC(=O)NC[C@H]1CN(c2cc(F)c(N3C[C@@H]4[C@H](C3)[C@H]4C(=O)NOCc3ccccc3)c(F)c2)C(=O)O1,4
5,CC(=O)NC[C@H]1CN(c2cc(F)c(N3C[C@@H]4[C@H](C3)[C@H]4NS(C)(=O)=O)c(F)c2)C(=O)O1,4
6,CC(=O)NC[C@H]1CN(c2cc(F)c(N3C[C@@H]4[C@H](C3)[C@H]4NC(=O)CO)c(F)c2)C(=O)O1,16
7,CC(=O)NC[C@H]1CN(c2cc(F)c(N3C[C@@H]4[C@H](C3)[C@H]4C(N)=O)c(F)c2)C(=O)O1,4
8,CC(=O)NC[C@H]1CN(c2cc(F)c(N3C[C@H]4C[C@H]4C3)c(F)c2)C(=O)O1,2
9,CC(=O)NC[C@H]1CN(c2cc(F)c(N3C[C@@H]4[C@H](C3)[C@H]4NC(=O)Nc3ccccc3)c(F)c2)C(=O)O1,8
10,CC(=O)NC[C@H]1CN(c2cc(F)c(N3C[C@@H]4[C@@H](N)[C@@H]4C3)c(F)c2)C(=O)O1 (stereo in doubt),8

# System: Staphylococcus aureus
# Assay: Minimum inhibitory concentration against methicillin, ciprofloxacin, rifampin, imipenem-resistant Staphylococcus aureus UC12673
# Assay type: functional
# Conditions: not given
# How it was run: as §2
row,SMILES,MIC [mg/L]
1,CNC(=O)[C@H]1[C@@H]2CN(c3c(F)cc(N4C[C@H](CNC(C)=O)OC4=O)cc3F)C[C@@H]21,2
2,CC(=O)NC[C@H]1CN(c2cc(F)c(N3C[C@@H]4[C@H](C3)[C@H]4C(=O)NO)c(F)c2)C(=O)O1,4
3,CC(=O)NC[C@H]1CN(c2cc(F)c(N3C[C@@H]4[C@H](C3)[C@H]4C(=O)N(C)C)c(F)c2)C(=O)O1,4
4,CC(=O)NC[C@H]1CN(c2cc(F)c(N3C[C@@H]4[C@H](C3)[C@H]4C(=O)NOCc3ccccc3)c(F)c2)C(=O)O1,2
5,CC(=O)NC[C@H]1CN(c2cc(F)c(N3C[C@@H]4[C@H](C3)[C@H]4NS(C)(=O)=O)c(F)c2)C(=O)O1,4
6,CC(=O)NC[C@H]1CN(c2cc(F)c(N3C[C@@H]4[C@H](C3)[C@H]4NC(=O)CO)c(F)c2)C(=O)O1,16
7,CC(=O)NC[C@H]1CN(c2cc(F)c(N3C[C@@H]4[C@H](C3)[C@H]4C(N)=O)c(F)c2)C(=O)O1,4
8,CC(=O)NC[C@H]1CN(c2cc(F)c(N3C[C@H]4C[C@H]4C3)c(F)c2)C(=O)O1,2
9,CC(=O)NC[C@H]1CN(c2cc(F)c(N3C[C@@H]4[C@H](C3)[C@H]4NC(=O)Nc3ccccc3)c(F)c2)C(=O)O1,4
10,CC(=O)NC[C@H]1CN(c2cc(F)c(N3C[C@@H]4[C@@H](N)[C@@H]4C3)c(F)c2)C(=O)O1 (stereo in doubt),4

# System: Escherichia coli
# Assay: Minimum inhibitory concentration against Escherichia coli UC6674
# Assay type: functional
# Conditions: not given
# How it was run: as §1
row,SMILES,MIC [mg/L]
1,CNC(=O)[C@H]1[C@@H]2CN(c3c(F)cc(N4C[C@H](CNC(C)=O)OC4=O)cc3F)C[C@@H]21,> 64
2,CC(=O)NC[C@H]1CN(c2cc(F)c(N3C[C@@H]4[C@H](C3)[C@H]4C(=O)NO)c(F)c2)C(=O)O1,> 64
3,CC(=O)NC[C@H]1CN(c2cc(F)c(N3C[C@@H]4[C@H](C3)[C@H]4C(=O)N(C)C)c(F)c2)C(=O)O1,> 64
4,CC(=O)NC[C@H]1CN(c2cc(F)c(N3C[C@@H]4[C@H](C3)[C@H]4C(=O)NOCc3ccccc3)c(F)c2)C(=O)O1,> 64
5,CC(=O)NC[C@H]1CN(c2cc(F)c(N3C[C@@H]4[C@H](C3)[C@H]4NS(C)(=O)=O)c(F)c2)C(=O)O1,> 64
6,CC(=O)NC[C@H]1CN(c2cc(F)c(N3C[C@@H]4[C@H](C3)[C@H]4NC(=O)CO)c(F)c2)C(=O)O1,> 64
7,CC(=O)NC[C@H]1CN(c2cc(F)c(N3C[C@@H]4[C@H](C3)[C@H]4C(N)=O)c(F)c2)C(=O)O1,> 64
8,CC(=O)NC[C@H]1CN(c2cc(F)c(N3C[C@H]4C[C@H]4C3)c(F)c2)C(=O)O1,> 64
9,CC(=O)NC[C@H]1CN(c2cc(F)c(N3C[C@@H]4[C@H](C3)[C@H]4NC(=O)Nc3ccccc3)c(F)c2)C(=O)O1,> 64
10,CC(=O)NC[C@H]1CN(c2cc(F)c(N3C[C@@H]4[C@@H](N)[C@@H]4C3)c(F)c2)C(=O)O1 (stereo in doubt),> 64

# System: Enterococcus faecalis
# Assay: Minimum inhibitory concentration against Enterococcus faecalis UC9217
# Assay type: functional
# Conditions: not given
# How it was run: as §1
row,SMILES,MIC [mg/L]
1,CNC(=O)[C@H]1[C@@H]2CN(c3c(F)cc(N4C[C@H](CNC(C)=O)OC4=O)cc3F)C[C@@H]21,1
2,CC(=O)NC[C@H]1CN(c2cc(F)c(N3C[C@@H]4[C@H](C3)[C@H]4C(=O)NO)c(F)c2)C(=O)O1,2
3,CC(=O)NC[C@H]1CN(c2cc(F)c(N3C[C@@H]4[C@H](C3)[C@H]4C(=O)N(C)C)c(F)c2)C(=O)O1,4
4,CC(=O)NC[C@H]1CN(c2cc(F)c(N3C[C@@H]4[C@H](C3)[C@H]4C(=O)NOCc3ccccc3)c(F)c2)C(=O)O1,2
5,CC(=O)NC[C@H]1CN(c2cc(F)c(N3C[C@@H]4[C@H](C3)[C@H]4NS(C)(=O)=O)c(F)c2)C(=O)O1,2
6,CC(=O)NC[C@H]1CN(c2cc(F)c(N3C[C@@H]4[C@H](C3)[C@H]4NC(=O)CO)c(F)c2)C(=O)O1,8
7,CC(=O)NC[C@H]1CN(c2cc(F)c(N3C[C@@H]4[C@H](C3)[C@H]4C(N)=O)c(F)c2)C(=O)O1,2
8,CC(=O)NC[C@H]1CN(c2cc(F)c(N3C[C@H]4C[C@H]4C3)c(F)c2)C(=O)O1,2
9,CC(=O)NC[C@H]1CN(c2cc(F)c(N3C[C@@H]4[C@H](C3)[C@H]4NC(=O)Nc3ccccc3)c(F)c2)C(=O)O1,2
10,CC(=O)NC[C@H]1CN(c2cc(F)c(N3C[C@@H]4[C@@H](N)[C@@H]4C3)c(F)c2)C(=O)O1 (stereo in doubt),4

# System: Staphylococcus epidermidis
# Assay: Minimum inhibitory concentration against methicillin-resistant Staphylococcus epidermidis UC12084
# Conditions: not given
row,SMILES,MIC [mg/L]
1,CNC(=O)[C@H]1[C@@H]2CN(c3c(F)cc(N4C[C@H](CNC(C)=O)OC4=O)cc3F)C[C@@H]21,1
2,CC(=O)NC[C@H]1CN(c2cc(F)c(N3C[C@@H]4[C@H](C3)[C@H]4C(=O)NO)c(F)c2)C(=O)O1,2
3,CC(=O)NC[C@H]1CN(c2cc(F)c(N3C[C@@H]4[C@H](C3)[C@H]4C(=O)N(C)C)c(F)c2)C(=O)O1,2
4,CC(=O)NC[C@H]1CN(c2cc(F)c(N3C[C@@H]4[C@H](C3)[C@H]4C(=O)NOCc3ccccc3)c(F)c2)C(=O)O1,1
5,CC(=O)NC[C@H]1CN(c2cc(F)c(N3C[C@@H]4[C@H](C3)[C@H]4NS(C)(=O)=O)c(F)c2)C(=O)O1,1
6,CC(=O)NC[C@H]1CN(c2cc(F)c(N3C[C@@H]4[C@H](C3)[C@H]4NC(=O)CO)c(F)c2)C(=O)O1,4
7,CC(=O)NC[C@H]1CN(c2cc(F)c(N3C[C@@H]4[C@H](C3)[C@H]4C(N)=O)c(F)c2)C(=O)O1,2
8,CC(=O)NC[C@H]1CN(c2cc(F)c(N3C[C@H]4C[C@H]4C3)c(F)c2)C(=O)O1,1
9,CC(=O)NC[C@H]1CN(c2cc(F)c(N3C[C@@H]4[C@H](C3)[C@H]4NC(=O)Nc3ccccc3)c(F)c2)C(=O)O1,2
10,CC(=O)NC[C@H]1CN(c2cc(F)c(N3C[C@@H]4[C@@H](N)[C@@H]4C3)c(F)c2)C(=O)O1 (stereo in doubt),1

# System: Streptococcus pneumoniae
# Assay: Minimum inhibitory concentration against penicillin-susceptible Streptococcus pneumoniae UC9912
# Assay type: functional
# Conditions: not given
# How it was run: as §1
row,SMILES,MIC [mg/L]
1,CC(=O)NC[C@H]1CN(c2cc(F)c(N3C[C@@H]4[C@@H](N)[C@@H]4C3)c(F)c2)C(=O)O1 (stereo in doubt),1

# Same assay, conditions: Streptococcus pneumoniae; read-out: MIC
row,SMILES,MIC [mg/L]
1,CNC(=O)[C@H]1[C@@H]2CN(c3c(F)cc(N4C[C@H](CNC(C)=O)OC4=O)cc3F)C[C@@H]21,0.5
2,CC(=O)NC[C@H]1CN(c2cc(F)c(N3C[C@@H]4[C@H](C3)[C@H]4C(=O)NO)c(F)c2)C(=O)O1,1
3,CC(=O)NC[C@H]1CN(c2cc(F)c(N3C[C@@H]4[C@H](C3)[C@H]4C(=O)N(C)C)c(F)c2)C(=O)O1,2
4,CC(=O)NC[C@H]1CN(c2cc(F)c(N3C[C@@H]4[C@H](C3)[C@H]4C(=O)NOCc3ccccc3)c(F)c2)C(=O)O1,1
5,CC(=O)NC[C@H]1CN(c2cc(F)c(N3C[C@@H]4[C@H](C3)[C@H]4NS(C)(=O)=O)c(F)c2)C(=O)O1,1
6,CC(=O)NC[C@H]1CN(c2cc(F)c(N3C[C@@H]4[C@H](C3)[C@H]4NC(=O)CO)c(F)c2)C(=O)O1,2
7,CC(=O)NC[C@H]1CN(c2cc(F)c(N3C[C@@H]4[C@H](C3)[C@H]4C(N)=O)c(F)c2)C(=O)O1,1
8,CC(=O)NC[C@H]1CN(c2cc(F)c(N3C[C@H]4C[C@H]4C3)c(F)c2)C(=O)O1,0.5
9,CC(=O)NC[C@H]1CN(c2cc(F)c(N3C[C@@H]4[C@H](C3)[C@H]4NC(=O)Nc3ccccc3)c(F)c2)C(=O)O1,1
